Measurements of several laboratories.
Lines come from different studies, so protocols differ.
Target: Prostaglandin G/H synthase 2 (PTGS2, Homo sapiens, UniProt P35354)
Effect on: enzyme activity
Action: inhibitor
One construct used (P35354 18-604): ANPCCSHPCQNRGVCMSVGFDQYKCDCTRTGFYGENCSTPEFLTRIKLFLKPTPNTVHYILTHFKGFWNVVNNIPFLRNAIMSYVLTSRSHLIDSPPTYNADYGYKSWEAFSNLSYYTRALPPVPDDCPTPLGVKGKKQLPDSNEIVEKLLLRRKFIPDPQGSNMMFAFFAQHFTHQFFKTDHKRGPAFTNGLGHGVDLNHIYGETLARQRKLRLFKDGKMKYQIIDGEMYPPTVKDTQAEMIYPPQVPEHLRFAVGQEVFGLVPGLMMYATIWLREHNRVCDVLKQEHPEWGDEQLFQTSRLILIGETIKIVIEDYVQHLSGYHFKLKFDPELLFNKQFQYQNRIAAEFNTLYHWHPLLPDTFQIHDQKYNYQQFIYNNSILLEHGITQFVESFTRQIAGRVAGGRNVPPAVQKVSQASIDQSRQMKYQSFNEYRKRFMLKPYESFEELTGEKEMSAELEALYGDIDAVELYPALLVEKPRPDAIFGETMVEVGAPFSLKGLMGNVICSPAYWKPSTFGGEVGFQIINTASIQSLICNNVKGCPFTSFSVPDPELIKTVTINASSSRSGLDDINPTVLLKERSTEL

| SMILES | technique | IC50 |
| --- | --- | --- |
| CS(=O)(=O)c1ccc(-c2nc3ccccn3c2Nc2ccc(Cl)cc2)cc1 |  | 70 nM |
| O=Cc1cn(-c2nc(N3CCCCC3)nc(N3CCCCC3)n2)c2ccccc12 |  | 7000 nM |
| CS(=O)(=O)c1ccc(-c2nc3ccccn3c2Nc2ccc(F)cc2)cc1 |  | 100 nM |
| O=C(O)c1cc(O)c(O)c(O)c1 |  | 8140 nM |
| CCn1c(-c2nc3cc(C(=O)N4CCC[C@@H](N)C4)cc(OC)c3n2C)cc2cccnc21 |  | > 100000 nM |
| COc1ccc(-c2nn(-c3ccc(S(C)(=O)=O)cc3)cc2C=N/N=c2\[nH]c(-c3ccc([N+](=O)[O-])cc3)cs2)cc1 |  | 8830 nM |
| CC1=NN(c2cccc(Cl)c2)C(=O)/C1=C\c1cn(-c2nc(N3CCCC3)nc(N3CCOCC3)n2)c2ccccc12 |  | 1000 nM |
| CC(C)Cc1ccc(-c2nn(-c3ccc(S(C)(=O)=O)cc3)cc2/C=N\N=C2/NC(=O)CS2)cc1 |  | 756 nM |
| O=C1Nc2ccccc2/C1=C/c1cn(-c2nc(N3CCCC3)nc(N3CCOCC3)n2)c2ccccc12 |  | 8000 nM |
| Cc1ccc(Nc2c(-c3ccc(S(C)(=O)=O)cc3)nc3ccccn23)cc1 |  | 100 nM |
| CC(=O)c1ccc(/N=N/c2cc(/C=C/C(=O)O)ccc2O)cc1 |  | > 100000 nM |
| Cc1ccn2c(Nc3ccc(F)cc3)c(-c3ccc(S(C)(=O)=O)cc3)nc2c1 |  | 80 nM |
| O=C1/C(=C\c2cn(-c3nc(N4CCCCC4)nc(N4CCOCC4)n3)c3ccccc23)c2ccccc2N1c1c(Cl)cccc1Cl |  | 1000 nM |
| COc1ccc(Nc2c(-c3ccc(S(C)(=O)=O)cc3)nc3ccccn23)cc1 |  | 390 nM |
| O=C(O)c1ccc(O)cc1 | absorbance | 19500 nM |
| CS(=O)(=O)c1ccc(-c2ncccc2-c2nc3ccccc3s2)cc1 | absorbance | 860 nM |

| SMILES | technique | IC50 |
| --- | --- | --- |
| O=c1cc(-c2ccc(O)c(O)c2)oc2cc(O)cc(O)c12 |  | 2270 nM |
| CC1=NN(c2cccc(Cl)c2)C(=O)/C1=C\c1cn(-c2nc(Cl)nc(N3CCOCC3)n2)c2ccccc12 |  | 100 nM |
| Cc1cccc2nc(-c3ccc(S(C)(=O)=O)cc3)c(Nc3ccc(Cl)cc3)n12 |  | 80 nM |
| CS(=O)(=O)c1ccc(-n2cc(C=N/N=c3\[nH]c(-c4ccc(Br)cc4)cs3)c(-c3ccc([N+](=O)[O-])cc3)n2)cc1 |  | 27800 nM |
| O=c1oc2c(O)c(O)cc3c(=O)oc4c(O)c(O)cc1c4c23 |  | 4620 nM |
| Cc1ccc(-c2nn(-c3ccc(S(C)(=O)=O)cc3)cc2/C=N\N=c2/[nH]c(-c3ccc([N+](=O)[O-])cc3)cs2)cc1 |  | 11300 nM |
| Cc1ccc(-c2nc3ccccc3s2)c(-c2ccc(S(C)(=O)=O)cc2)c1 | absorbance | 230 nM |
| O=C1Nc2ccccc2/C1=C/c1cn(-c2nc(N3CCCCC3)nc(N3CCOCC3)n2)c2ccccc12 |  | 80 nM |
| NS(=O)(=O)c1ccc(-c2ncc(Cl)cc2-c2nc3ccccc3s2)cc1 | absorbance | 210 nM |
| CC1=NN(c2cccc(Cl)c2)C(=O)/C1=C\c1cn(-c2nc(N3CCOCC3)nc(N3CCOCC3)n2)c2ccccc12 |  | 20 nM |
| Cc1ccc(Nc2c(-c3ccc(S(C)(=O)=O)cc3)nc3cc(C)ccn23)cc1 |  | 70 nM |
| CC(=O)c1cccc(/N=N/c2cc(/C=C/C(=O)O)ccc2O)c1 |  | > 100000 nM |
| COc1ccc(Nc2c(-c3ccc(S(C)(=O)=O)cc3)nc3cc(C)ccn23)cc1 |  | 100 nM |
| CS(=O)(=O)c1ccc(-n2cc(/C=N/N=c3\[nH]c(-c4ccc([N+](=O)[O-])cc4)cs3)c(-c3ccc(Br)cc3)n2)cc1 |  | 11500 nM |
| O=C1/C(=C\c2cn(-c3nc(N4CCCC4)nc(N4CCOCC4)n3)c3ccccc23)c2ccccc2N1c1c(Cl)cccc1Cl |  | 4000 nM |
| COc1ccc(-c2cc(=O)c3c(O)cc(O[C@@H]4O[C@H](CO)[C@@H](O)[C@H](O)[C@H]4O)cc3o2)cc1O | absorbance | 973 nM |
